Assay results as given in PMC3831274 (Bioorganic & medicinal chemistry, 2013).

Assays:
Human Mcl-1 = Human Mcl-1 (Homo sapiens, UniProt Q07820); test: fluorescence polarization; assay type: binding; details: for Mcl-1 potency relative to initial hit 1 (in words): SAR of phenyl region
[1] = test system: several cell lines derived from various human malignancies; test: antiproliferative activity across several cell lines; assay type: cell-based
How it was run: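 Cells at 2.5 × 10⁵ cells/mL in 384-well plates; suspension lines in RPMI-1640/10% FBS (mouse lines plus β-mercaptoethanol), adherent lines in DMEM/10% FBS. Seven 2-fold dilutions from 5 µM or 20 µM top; DMSO top 0.2%. 37°C, 48 h; PrestoBlue read-out. Media background subtracted; viability normalized to cells-only wells (100%). Two independent triplicate runs (n=6) or three replicate experiments, by cell set.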

Bcl-xL = Bcl-xL (Homo sapiens, UniProt Q07817); test: fluorescence polarization; assay type: binding
Mcl1-1780 [2] = test: Annexin V apoptosis assay; assay type: cell-based, mouse; details: Mcl1-1780, 16 hours, 0.15 µM-40 µM
SUDHL-8 = test: cytochrome c release determination; assay type: cell-based, human; details: SUDHL-8, 2 hours, 20µM EU-5346 or 100µM Puma
Mcl1-1780 [3] = test: nuclear apoptosis determination; assay type: cell-based, mouse; details: Mcl1-1780, 24 hours
CYP450 3A4 = CYP450 3A4 (Homo sapiens, UniProt P08684); test: CYP450 inhibition 3A4; assay type: in vitro ADME
SUDHL-10 = test: cytochrome c release determination; assay type: cell-based, human; details: SUDHL-10, 2 hours, 20µM EU-5346 or 100µM Puma
CYP450 2D6 = CYP450 2D6 (Homo sapiens, UniProt P10635); test: CYP450 inhibition 2D6; assay type: in vitro ADME
Mcl1-1780 [4] = test: cytochrome c release determination; assay type: cell-based, mouse; details: Mcl1-1780 compared with Bcl2-1863, 2 hours
CYP450 1A2 = molecular target: T1, CYP450 1A2 (Homo sapiens, UniProt P05177); test: CYP450 inhibition 1A2
T1 sequence (P05177 1-516): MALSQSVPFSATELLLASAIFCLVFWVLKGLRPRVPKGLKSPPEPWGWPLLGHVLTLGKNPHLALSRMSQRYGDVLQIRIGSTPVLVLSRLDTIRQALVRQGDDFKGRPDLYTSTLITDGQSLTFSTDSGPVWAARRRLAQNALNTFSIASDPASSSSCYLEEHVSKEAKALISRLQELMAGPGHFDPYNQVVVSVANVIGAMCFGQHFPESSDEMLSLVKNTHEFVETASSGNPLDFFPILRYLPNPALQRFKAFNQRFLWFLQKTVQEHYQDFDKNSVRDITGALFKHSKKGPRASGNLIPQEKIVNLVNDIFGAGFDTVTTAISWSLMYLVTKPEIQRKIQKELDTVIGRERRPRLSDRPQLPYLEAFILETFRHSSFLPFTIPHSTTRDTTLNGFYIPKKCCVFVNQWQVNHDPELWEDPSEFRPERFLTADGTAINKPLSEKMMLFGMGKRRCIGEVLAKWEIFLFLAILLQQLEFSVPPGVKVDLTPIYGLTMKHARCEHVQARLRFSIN

SUDHL-6 = test: cytochrome c release determination; assay type: cell-based, human; details: SUDHL-6, 2 hours, 20µM EU-5346 or 100µM Puma
CYP450 2C9 = CYP450 2C9 (Homo sapiens, UniProt P11712); test: CYP450 inhibition 2C9; assay type: in vitro ADME
Bcl2-1863 [5] = test: Annexin V apoptosis assay; assay type: cell-based, mouse; details: Bcl2-1863, 16 hours, 0.15 µM-40 µM
Bcl2-1863 [6] = test: nuclear apoptosis determination; assay type: cell-based, mouse; details: Bcl2-1863, 24 hours

Chain of Human Mcl-1 (Q07820 1-327 limits assumed): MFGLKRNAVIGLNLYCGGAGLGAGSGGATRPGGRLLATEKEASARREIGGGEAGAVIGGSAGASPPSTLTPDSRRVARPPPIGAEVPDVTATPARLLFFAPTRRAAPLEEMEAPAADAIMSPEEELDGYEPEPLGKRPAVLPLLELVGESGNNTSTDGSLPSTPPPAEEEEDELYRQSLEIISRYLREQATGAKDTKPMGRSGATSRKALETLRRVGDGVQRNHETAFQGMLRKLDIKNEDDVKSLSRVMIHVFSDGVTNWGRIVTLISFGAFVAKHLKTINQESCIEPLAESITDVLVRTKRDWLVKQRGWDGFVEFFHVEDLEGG
Chain of Bcl-xL (Q07817 1-209 limits assumed): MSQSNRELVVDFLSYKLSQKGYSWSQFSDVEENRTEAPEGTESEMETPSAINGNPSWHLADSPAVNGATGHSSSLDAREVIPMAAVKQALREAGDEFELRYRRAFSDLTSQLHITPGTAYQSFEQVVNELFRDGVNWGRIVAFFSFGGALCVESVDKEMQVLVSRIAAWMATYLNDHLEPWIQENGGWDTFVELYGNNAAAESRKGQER
Chain of CYP450 3A4 (P08684 whole entry): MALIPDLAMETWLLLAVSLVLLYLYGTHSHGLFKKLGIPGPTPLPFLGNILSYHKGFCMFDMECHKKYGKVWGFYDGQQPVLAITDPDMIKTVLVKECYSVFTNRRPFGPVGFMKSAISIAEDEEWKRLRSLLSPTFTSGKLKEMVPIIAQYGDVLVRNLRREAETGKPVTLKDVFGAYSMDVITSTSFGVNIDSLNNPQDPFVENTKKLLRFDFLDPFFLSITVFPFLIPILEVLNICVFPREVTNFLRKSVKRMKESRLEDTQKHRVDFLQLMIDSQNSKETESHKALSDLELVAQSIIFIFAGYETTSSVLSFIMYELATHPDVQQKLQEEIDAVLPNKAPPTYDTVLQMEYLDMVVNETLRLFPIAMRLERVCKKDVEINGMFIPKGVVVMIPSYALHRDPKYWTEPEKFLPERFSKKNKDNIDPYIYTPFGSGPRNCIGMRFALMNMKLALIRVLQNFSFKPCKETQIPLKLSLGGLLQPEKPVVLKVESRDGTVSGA
Chain of CYP450 2D6 (P10635 whole entry): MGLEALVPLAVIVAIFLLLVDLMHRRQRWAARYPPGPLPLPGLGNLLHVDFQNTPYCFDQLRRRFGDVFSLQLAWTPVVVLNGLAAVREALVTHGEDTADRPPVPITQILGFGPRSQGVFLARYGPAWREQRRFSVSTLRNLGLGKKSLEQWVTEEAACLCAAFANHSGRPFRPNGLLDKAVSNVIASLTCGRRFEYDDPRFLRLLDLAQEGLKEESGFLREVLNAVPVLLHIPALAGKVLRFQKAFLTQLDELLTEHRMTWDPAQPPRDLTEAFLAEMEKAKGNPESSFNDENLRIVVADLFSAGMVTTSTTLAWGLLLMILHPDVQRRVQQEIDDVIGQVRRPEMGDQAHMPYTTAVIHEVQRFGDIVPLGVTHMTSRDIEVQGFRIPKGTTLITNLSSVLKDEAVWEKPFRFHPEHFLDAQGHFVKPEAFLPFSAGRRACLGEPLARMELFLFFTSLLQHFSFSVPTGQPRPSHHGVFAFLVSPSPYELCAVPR
Chain of CYP450 2C9 (P11712 whole entry): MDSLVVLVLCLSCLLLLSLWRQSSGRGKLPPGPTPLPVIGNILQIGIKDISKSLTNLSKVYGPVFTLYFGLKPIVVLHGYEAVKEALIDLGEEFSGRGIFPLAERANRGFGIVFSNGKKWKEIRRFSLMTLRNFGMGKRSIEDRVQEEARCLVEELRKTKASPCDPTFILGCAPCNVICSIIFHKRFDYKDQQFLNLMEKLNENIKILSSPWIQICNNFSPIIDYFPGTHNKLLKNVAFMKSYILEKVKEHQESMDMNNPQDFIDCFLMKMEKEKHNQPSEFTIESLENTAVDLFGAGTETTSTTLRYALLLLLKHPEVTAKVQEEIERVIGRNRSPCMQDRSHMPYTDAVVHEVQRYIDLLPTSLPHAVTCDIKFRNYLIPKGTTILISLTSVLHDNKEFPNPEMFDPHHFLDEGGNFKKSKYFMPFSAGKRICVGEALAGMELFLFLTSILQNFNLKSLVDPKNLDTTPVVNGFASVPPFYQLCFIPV

O=C(O)COc1ccccc1C(Nc1ccccn1)c1cc(Cl)c2cccnc2c1O (stereo not shown) [Compound 1]
selectivity over Bcl-xL (Human Mcl-1; Mcl-1 versus Bcl-xL, FP assays): greater than 40 fold | antiproliferative activity (in words) ([1]; cell lines not specified): only modest antiproliferative activity | inhibition of Bcl-xL (Bcl-xL; at 100 µM): no appreciable inhibition

COc1ccc(C(Nc2ccccn2)c2cc(Cl)c3cccnc3c2O)cc1 (stereo not shown) [Compound 6]
Mcl-1 potency relative to initial hit 1 (in words) (Human Mcl-1): enhanced potency

Oc1c(C(Nc2ccccn2)c2ccco2)cc(Cl)c2cccnc12 (stereo not shown) [Compound 7]
Mcl-1 potency relative to initial hit 1 (in words) (Human Mcl-1): enhanced potency

Cc1ccnc(NC(c2ccc(F)cc2)c2cc(Cl)c3cccnc3c2O)c1 (stereo not shown) [Compound 8]
Mcl-1 potency relative to initial hit 1 (in words) (Human Mcl-1): five-fold more potent

CCN1CCN(C(c2ccc(C(F)(F)F)cc2)c2cc(Cl)c3cccnc3c2O)CC1 (stereo not shown) [Compound 9]
percent of Annexin V positive cells (Mcl1-1780 [2]): greater in Mcl1-1780 than in Bcl2-1863 | cytochrome c release (SUDHL-8): significantly reduced | induction of nuclear apoptosis / reduced viability (DAPI) (Mcl1-1780 [3]): reduces viability with a marked preference | IC50 (CYP450 3A4): > 10 µM | EC50 ([1]; Homo sapiens, read-out: EC50 values, range over cell lines): 0.3 to 15 µM | efficacy in cellular proliferation assays (in words) ([1]; Mcl1-1780, Bcl2-1863, SUDHL-6, NCIH929): low micromolar efficacy | cytochrome c release (SUDHL-10): significantly reduced | IC50 (CYP450 2D6): > 10 µM | cytochrome c release (Mcl1-1780 [4]): significantly greater | IC50 (CYP450 1A2): > 10 µM | cytochrome c release (SUDHL-6): greatest extent of cytochrome c release | IC50 (CYP450 2C9): > 10 µM | percent of Annexin V positive cells (Bcl2-1863 [5]): displayed dose-dependency | IC50 (Bcl-xL; read-out: Bcl-xL IC50, FP assay, GST-Bcl-xL, FITC-Bim): 40 µM

CC1(C)CCC(c2ccc(Cl)cc2)=C(CN2CCN(c3ccc(C(=O)NS(=O)(=O)c4ccc(N[C@H](CCN5CCOCC5)CSc5ccccc5)c(S(=O)(=O)C(F)(F)F)c4)cc3)CC2)C1 [Navitoclax, reference compound]
induction of nuclear apoptosis / reduced viability (DAPI) (Mcl1-1780 [3]): only minimal effectiveness | induction of nuclear apoptosis / reduced viability (DAPI) (Bcl2-1863 [6]): distinct preference in inducing apoptosis
